The results in this text go back to ChEMBL document CHEMBL1133478, “Discovery of potent cyclic pseudopeptide human tachykinin NK-2 receptor antagonists” (J Med Chem, 2000).

Bridge positions count the residues as written; N and C are the ends. Square brackets hold non-standard residues; d marks the D form. Peptide text beside a SMILES is read from it. * marks the point of attachment. NH(β-GlcNAc) = CC(=O)N[C@@H]1[C@@H](O)[C@H](O)[C@@H](CO)O[C@H]1N*; Dap = NC[C@H](N)C(=O)O

One experiment concerns the target T1, Substance-K receptor (Homo sapiens, UniProt P21452).
T1 sequence (P21452 whole entry): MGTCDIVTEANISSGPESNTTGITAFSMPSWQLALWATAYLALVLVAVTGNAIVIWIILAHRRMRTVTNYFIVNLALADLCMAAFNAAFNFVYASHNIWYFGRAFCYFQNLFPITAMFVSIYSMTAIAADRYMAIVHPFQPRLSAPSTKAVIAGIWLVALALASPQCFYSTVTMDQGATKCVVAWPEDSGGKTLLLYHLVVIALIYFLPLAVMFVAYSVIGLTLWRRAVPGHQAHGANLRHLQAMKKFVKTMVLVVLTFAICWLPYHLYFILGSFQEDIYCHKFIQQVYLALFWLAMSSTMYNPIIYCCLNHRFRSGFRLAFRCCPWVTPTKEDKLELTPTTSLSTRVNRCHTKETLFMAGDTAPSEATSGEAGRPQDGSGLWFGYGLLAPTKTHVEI
The experiment is described as follows: Binding affinity towards Tachykinin receptor 2. In outline: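 Competition binding at human NK-2 receptor expressed in CHO cells, radioligand [125I]NKA. pKi computed with EBDA then LIGAND; mean of 2–6 experiments, each run in duplicate.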

Experiment [1] deals with Substance-K receptor (Oryctolagus cuniculus). The experiment is described as follows: In Vitro evaluation for the functional activity towards Tachykinin receptor 2.
Experiment [2] concerns the target Substance-P receptor (Cavia porcellus) (UniProt P30547).
The target in experiment [3] is T2, Neuromedin-K receptor (Cavia porcellus) (UniProt P30098).
T2 sequence (whole entry): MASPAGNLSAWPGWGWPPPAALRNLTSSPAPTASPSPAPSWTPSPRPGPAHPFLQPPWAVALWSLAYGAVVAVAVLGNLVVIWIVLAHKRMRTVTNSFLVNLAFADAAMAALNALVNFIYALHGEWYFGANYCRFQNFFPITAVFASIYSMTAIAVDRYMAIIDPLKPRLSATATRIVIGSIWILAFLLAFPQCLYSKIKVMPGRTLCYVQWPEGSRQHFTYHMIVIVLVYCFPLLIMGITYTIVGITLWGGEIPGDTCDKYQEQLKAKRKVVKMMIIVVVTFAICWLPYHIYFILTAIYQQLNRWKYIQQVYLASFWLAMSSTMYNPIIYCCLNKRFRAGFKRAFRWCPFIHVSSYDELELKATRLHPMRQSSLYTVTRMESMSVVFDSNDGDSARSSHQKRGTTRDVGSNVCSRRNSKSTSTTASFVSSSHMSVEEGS

The target of experiment [4] is T3, Substance-K receptor (Cavia porcellus) (UniProt Q64077).
T3 sequence (whole entry): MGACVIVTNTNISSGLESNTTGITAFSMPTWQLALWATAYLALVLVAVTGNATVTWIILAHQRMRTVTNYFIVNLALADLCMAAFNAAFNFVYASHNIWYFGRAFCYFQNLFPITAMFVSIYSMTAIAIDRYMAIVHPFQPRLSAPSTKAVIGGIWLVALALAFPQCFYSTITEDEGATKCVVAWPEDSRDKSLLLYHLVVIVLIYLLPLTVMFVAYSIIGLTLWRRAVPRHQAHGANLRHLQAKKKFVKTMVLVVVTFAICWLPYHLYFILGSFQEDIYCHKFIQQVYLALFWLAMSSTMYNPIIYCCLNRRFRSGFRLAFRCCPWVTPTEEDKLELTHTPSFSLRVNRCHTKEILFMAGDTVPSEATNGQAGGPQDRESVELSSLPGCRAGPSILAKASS

Substance-P receptor (Cavia porcellus), sequence (P30547 whole entry): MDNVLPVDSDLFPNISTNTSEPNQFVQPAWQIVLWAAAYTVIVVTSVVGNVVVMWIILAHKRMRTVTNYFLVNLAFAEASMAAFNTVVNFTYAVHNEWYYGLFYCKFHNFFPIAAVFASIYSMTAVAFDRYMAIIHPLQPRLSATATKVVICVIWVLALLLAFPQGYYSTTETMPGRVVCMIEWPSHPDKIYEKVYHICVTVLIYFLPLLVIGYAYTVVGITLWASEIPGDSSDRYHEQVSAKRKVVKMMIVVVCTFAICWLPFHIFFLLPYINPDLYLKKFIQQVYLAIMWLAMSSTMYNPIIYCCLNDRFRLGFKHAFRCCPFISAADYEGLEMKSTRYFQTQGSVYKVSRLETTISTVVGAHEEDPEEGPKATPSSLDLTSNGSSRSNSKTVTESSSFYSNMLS

For orientation: Ki means the dissociation constant of the complex between target and ligand, obtained from inhibition or displacement. Low values mean tighter binding, high ones weaker binding. `CC(=O)N[C@@H]1[C@@H](O)[C@H](O)[C@@H](CO)O[C@H]1NC(=O)C[C@@H]1NC(=O)[C@H](CC(C)C)NC(=O)[C@@H]2CNC(=O)C[C@H](NC1=O)C(=O)N[C@@H](Cc1c[nH]c3ccccc13)C(=O)N[C@@H](Cc1ccccc1)C(=O)N2` (cyclo(D(NH(β-GlcNAc))DWF[Dap]L); lactam 2-5): at Substance-K receptor, the Ki was 0.00251 µM.

As a reminder, the pKb is the negative decadic logarithm of the Kb, by convention in mol/L. A lower pKb goes with a large Kb. Compound `O=C1CC(Cc2ccccc2)C(=O)NCCNC(=O)[C@H](Cc2ccccc2)NC(=O)[C@H](Cc2c[nH]c3ccccc23)N1` (mixture of isomers) had a Ki on Substance-K receptor of 0.794 µM. In addition, the negative-log Kb (pKb) in experiment [1] was found to be 6.1.

The compound `O=C1CCC(=O)N[C@@H](Cc2c[nH]c3ccccc23)C(=O)N[C@@H](Cc2ccccc2)C(=O)N[C@H](Cc2ccc3ccccc3c2)CN1` showed an inhibitory constant (Ki) at Substance-K receptor of 0.00794 µM. For the same compound, the negative logarithm of the Kb (pKb) in experiment [1] is 7.

As a reminder, the pKB is the KB on a negative log10 scale, so that one unit is a factor of ten. Regarding `O=C1CCC(=O)NC(Cc2c[nH]c3ccccc23)C(=O)N[C@@H](Cc2ccccc2)C(=O)N[C@H](Cc2ccccc2)CN1` (single isomer, unassigned), the negative-log KB (pKB) in experiment [2] was found to be 5.7; in experiment [3], 6.1; in experiment [4], 7.8. Also, on Substance-K receptor, the Ki was 0.002 µM.

For `O=C1CCC(=O)N[C@@H](Cc2c[nH]c3ccccc23)C(=O)N[C@@H](Cc2ccccc2)C(=O)N[C@H](Cc2ccc(Cl)c(Cl)c2)CN1`, on Substance-K receptor, the Ki was 0.0001 µM. For the same compound, the negative-log Kb (pKb) in experiment [1] was 8.1.

On Substance-K receptor, `O=C1CCC(=O)N[C@@H](Cc2c[nH]c3ccccc23)C(=O)N[C@@H](Cc2ccccc2)C(=O)NC[C@H](Cc2ccccc2)N1` showed a Ki of 1.26 µM. This compound displayed a pKb in experiment [1] of 5.5.

On Substance-K receptor, `O=C1CCC(=O)N[C@@H](Cc2c[nH]c3ccccc23)C(=O)N[C@@H](Cc2ccccc2)C(=O)N[C@H](CCc2ccccc2)CN1` showed an inhibition constant Ki of 0.01 µM. This compound also registered a negative-log Kb (pKb) in experiment [1] of 6.5.

On Substance-K receptor, `COc1ccc(CC2CNC(=O)CCC(=O)N[C@@H](Cc3c[nH]c4ccccc34)C(=O)N[C@@H](Cc3ccccc3)C(=O)N2)cc1` (some centres not stated) had a Ki of 0.01 µM. This compound also displayed a negative-log Kb (pKb) in experiment [1] of 7.1.

At Substance-K receptor, `O=C1CCC(=O)N[C@@H](Cc2c[nH]c3ccccc23)C(=O)N[C@@H](Cc2ccccc2)C(=O)NC(Cc2ccccc2)CN1` (some centres not stated) gave a Ki of 1.26 µM.

`O=C1CCC(=O)N[C@@H](Cc2c[nH]c3ccccc23)C(=O)N[C@@H](Cc2ccccc2)C(=O)N[C@H](CC2CCCCC2)CN1`: at Substance-K receptor, the Ki was 0.316 µM. In experiment [1], this compound showed a pKb of 6.5.

`O=C1CCC(=O)N[C@@H](Cc2c[nH]c3ccccc23)C(=O)N[C@@H](Cc2ccccc2)C(=O)NCCN1` gave an inhibitory constant (Ki) on Substance-K receptor of 1.26 µM. For the same compound, the pKb in experiment [1] is 6.3.

Turning to `CSCC[C@@H]1NC(=O)[C@H](CC(C)C)NC(=O)[C@@H]2CNC(=O)C[C@H](NC1=O)C(=O)N[C@@H](Cc1c[nH]c3ccccc13)C(=O)N[C@@H](Cc1ccccc1)C(=O)N2` (cyclo(DWF[Dap]LM); lactam 1-4), the inhibition constant (Ki) on Substance-K receptor was 0.000631 µM. This compound yielded a pKb in experiment [1] of 8.1.

For the compound `O=C1CCC(=O)N[C@@H](Cc2c[nH]c3ccccc23)C(=O)N[C@@H](Cc2ccccc2)C(=O)N[C@H](Cc2ccc(F)c(F)c2)CN1`, affinity at Substance-K receptor was put at a Ki of 0.00158 µM. This compound also displayed a negative logarithm of the Kb (pKb) in experiment [1] of 7.8.

In turn, `O=C1CC(Cc2ccccc2)C(=O)N[C@@H](Cc2c[nH]c3ccccc23)C(=O)N[C@@H](Cc2ccccc2)C(=O)NCCN1` (mixture of isomers) had a Ki at Substance-K receptor of 0.631 µM. The same compound returned a negative logarithm of the Kb (pKb) in experiment [1] of 5.7.

Take `O=C1CCC(=O)N[C@H](Cc2ccccc2)CNC(=O)[C@H](Cc2ccccc2)NC(=O)C(Cc2c[nH]c3ccccc23)N1` (single isomer, unassigned): on Substance-K receptor, the Ki was 1.26 µM. This compound registered a pKb in experiment [1] of 5.4.

For the compound `O=C1CCC(=O)N[C@@H](Cc2c[nH]c3ccccc23)C(=O)N[C@@H](Cc2ccccc2)C(=O)N[C@H](Cc2ccc(C(F)(F)F)cc2)CN1`, on Substance-K receptor, the inhibitory constant (Ki) was 0.02 µM. The pKb in experiment [1] was found to be 7.1.
